How the values were obtained:
Details in all cases: stereoisomer not certain
Or1m1 (Mus musculus) = target: T1, Or1m1 (Mus musculus) (UniProt Q8VFM9)
T1 sequence (whole entry): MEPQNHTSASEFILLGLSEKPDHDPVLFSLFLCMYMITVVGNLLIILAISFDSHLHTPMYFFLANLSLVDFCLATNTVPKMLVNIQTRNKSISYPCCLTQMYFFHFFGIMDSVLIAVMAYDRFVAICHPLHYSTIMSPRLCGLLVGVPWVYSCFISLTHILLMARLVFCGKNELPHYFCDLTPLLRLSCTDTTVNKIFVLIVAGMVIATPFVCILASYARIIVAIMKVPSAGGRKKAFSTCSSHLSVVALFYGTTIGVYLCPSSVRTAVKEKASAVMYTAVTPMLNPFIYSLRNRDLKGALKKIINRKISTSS
How it was run: (§1)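 Transient luciferase assays in mammalian cell lines were common, though methods varied by source. The values come from published papers and their supplementary material, with extra details from the original authors when needed. Responsive refers to a measured signal the original authors judged statistically different from baseline, and non-responsive (inactive) to the remainder.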

Or5ar1 (Mus musculus) = target: T2, Or5ar1 (Mus musculus) (UniProt Q8VGS3)
T2 sequence (whole entry): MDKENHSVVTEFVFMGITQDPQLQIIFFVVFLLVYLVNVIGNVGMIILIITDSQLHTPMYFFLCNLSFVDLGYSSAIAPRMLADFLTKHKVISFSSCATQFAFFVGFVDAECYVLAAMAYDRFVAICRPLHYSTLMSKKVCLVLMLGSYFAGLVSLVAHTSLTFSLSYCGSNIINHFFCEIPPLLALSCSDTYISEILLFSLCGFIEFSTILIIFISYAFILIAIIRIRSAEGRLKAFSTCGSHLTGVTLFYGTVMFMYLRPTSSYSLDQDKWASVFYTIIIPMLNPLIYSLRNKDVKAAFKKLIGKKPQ
How it was run: as §1

Or5k16 (Mus musculus) = target: T3, Or5k16 (Mus musculus) (UniProt Q7TS48)
T3 sequence (whole entry): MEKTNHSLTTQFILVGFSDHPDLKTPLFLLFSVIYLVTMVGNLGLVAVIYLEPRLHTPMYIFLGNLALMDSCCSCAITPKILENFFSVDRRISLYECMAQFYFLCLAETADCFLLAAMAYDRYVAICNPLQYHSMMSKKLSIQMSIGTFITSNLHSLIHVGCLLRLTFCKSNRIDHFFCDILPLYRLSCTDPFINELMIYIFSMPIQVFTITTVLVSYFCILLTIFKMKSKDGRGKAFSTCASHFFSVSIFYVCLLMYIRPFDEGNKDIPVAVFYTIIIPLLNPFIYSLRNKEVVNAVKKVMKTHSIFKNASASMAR
How it was run: as §1
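Note: active if original authors judged signal statistically different from baseline.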

| Compound | odorant receptor agonist call (Or1m1 (Mus musculus)) | odorant receptor agonist call (Or5ar1 (Mus musculus)) | odorant receptor agonist call (Or5k16 (Mus musculus)) |
| --- | --- | --- | --- |
| CCCCCCC(=O)OCCCC | inactive | inactive |  |
| C=C(CC)CCCC(C)(C)O | inactive | inactive |  |
| C=CC(C)=CCC=C(C)CCC=C(C)C | inactive | inactive |  |
| C=CC(=C)CCC=C(C)C | inactive | inactive |  |
| CCCCCC(=Cc1ccccc1)C(OC)OC | inactive | active |  |
| CCCCCCC(C=O)=Cc1ccccc1 | inactive | inactive |  |
| CCc1nccnc1CC | inactive | inactive | inactive |
| COc1ccccc1 | inactive | inactive |  |
| CC(=O)OC1(C)CCC23CC1C(C)(C)C2CCC3C (stereo unspecified) | active | inactive |  |
| OCCc1ccccc1 | inactive | inactive |  |
| CSSCc1ccco1 | inactive | inactive |  |
| Cc1ccc(OC(=O)C(C)C)cc1 | inactive | inactive |  |
| CCN(CC)CC | inactive | inactive |  |
| Cc1ccc2c(c1)OCC(=O)CO2 | inactive | inactive |  |
| CCCCCCCOC(=O)C(C)C | inactive | inactive |  |

From the M2OR odorant receptor database
